CYP2C9 inhib – blockers of cytochrome P450 2C9 activity – biochemical, luminescence, ADME assay, primary screen; 96,000 tested, 20% active; inhibition, % at 5 µM; AID 777, 2007; CYP2C9 Supersomes, luciferin-H conversion;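 active means blocking of liver enzyme CYP2C9 beyond about 50% at 5 µM, limit read from the data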
CYP2C19 activ – human CYP2C19 activators, primary screen, biochemical, luminescence; Cytochrome P450 2C19 (Homo sapiens), P33261; recombinant CYP2C19, luciferin-H EGE luminescence; active compounds read high; 0 = fully inhibited enzyme, 1 = untreated enzyme; 96,000 tested, under 10 active; activation factor at 5 µM; AID 1025, 2008;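 active means activation factor of at least 2 at 5 µM in the primary screen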
Target sequence (P33261 whole entry, looked up): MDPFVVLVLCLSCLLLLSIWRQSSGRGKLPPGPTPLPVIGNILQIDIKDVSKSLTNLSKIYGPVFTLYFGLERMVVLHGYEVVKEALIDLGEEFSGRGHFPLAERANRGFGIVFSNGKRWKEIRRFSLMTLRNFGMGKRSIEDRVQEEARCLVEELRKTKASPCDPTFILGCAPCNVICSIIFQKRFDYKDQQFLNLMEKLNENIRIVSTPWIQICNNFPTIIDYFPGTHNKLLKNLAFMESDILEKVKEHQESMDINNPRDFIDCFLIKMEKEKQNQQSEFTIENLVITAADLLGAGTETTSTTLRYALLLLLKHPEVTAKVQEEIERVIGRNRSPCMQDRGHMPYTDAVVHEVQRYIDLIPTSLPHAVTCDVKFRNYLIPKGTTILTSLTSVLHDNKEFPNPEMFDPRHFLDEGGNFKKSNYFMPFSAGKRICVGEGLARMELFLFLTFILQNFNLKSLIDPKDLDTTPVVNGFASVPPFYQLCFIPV
CYP2C9 act – human CYP2C9 activators, primary screen, biochemical, luminescence. Cytochrome P450 2C9 (Homo sapiens), P11712. recombinant CYP2C9, luciferin-H conversion; active compounds read high; factor 1 = untreated enzyme, 0 = blocked. 96,000 tested, 1.4% active. activation factor at 5 µM;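 active means activation factor of 2 or more for CYP2C9 at a 5 µM dose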
tolC growth inh – growth inhibitors of E. coli tolC mutant, primary screen, strain BW25113 ΔtolC::kan, 384-well; 65,000 tested, 2.2% active; OD615; AID 573, 2007; growth inhibition, % at 10 µM (by protocol);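 active means growth inhibition at or above a cutoff equal to the mean over every tested compound plus 3 SD, cut at about 60% in these data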;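 further: growth measured after 20 h incubation at 37 °C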
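Test system: tolC-deleted E. coli BW25113 | Medium: LB with kanamycin 50 µg/mL | Compound dosing: Single concentration, 10 µM final per compound | Schedule: 37 °C, 20 h exposure | Measured by: OD at 615 nm | Evaluation: Percent growth inhibition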
Ecoli WT expand – growth inhibitors of wild-type E. coli, primary screen, strain BW25113, expanded library, OD600. OD600 absorbance. growth inhibition, % at 100 µM. 98,000 tested, 0.15% active. AID 710, 2007;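 active means growth inhibition above about 50% at one test dose, limit read from the data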;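 further: growth measured after 20 h incubation at 37 °C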
CYP2C19 inhib – blockers of cytochrome P450 2C19 activity – biochemical, luminescence, ADME assay, primary screen; CYP2C19 Supersomes, luciferin-H EGE luminescence, 30 min; inhibition, % at 5 µM; 96,000 tested, 21% active; AID 778, 2007;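 active means CYP2C19 inhibition above a set limit at 5 µM in the primary screen, cut at about 50% in these data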
Large screens that a line does not name were inactive. Hits are enriched below; roughly 29% of the tested compounds scored in any of these assays.

O=C(Nc1cccc(Cl)c1)Nc1ccccc1C(=O)NCc1ccco1	CYP2C9 inhib 58 (no result: tolC growth inh)
Cc1cc(C)c2c(CN3CCN(C/C=C/c4ccccc4)CC3)cc(=O)oc2c1	CYP2C9 inhib 69, CYP2C19 inhib 51
Cc1cccc(OCCC(=O)OCC(=O)N2CCc3ccccc32)c1	CYP2C19 inhib 53
O=C(CSc1ccc(Cl)cc1)N1CCN(c2ncc(C(F)(F)F)cc2Cl)CC1	CYP2C9 inhib 81 (no result: tolC growth inh)
COc1ccc(S(=O)(=O)N(C)CC(=O)NCc2cccnc2)cc1Cl	CYP2C19 inhib 54 (no result: tolC growth inh)
C=CCSc1nc(C)c(CC(=O)OCC(C)C)c(=O)[nH]1	none
O=C(COc1cc(Cl)ccc1Cl)Nc1nnc(CC(=O)N2CCOCC2)s1	none
CC(Sc1ccccc1)C(=O)Nc1ccc(N2CCOCC2)cc1 (stereo not drawn)	none (no result: tolC growth inh)
CCc1nnc(NC(=O)C2Cc3ccccc3CN2S(=O)(=O)c2ccc(C)cc2)s1 (stereo not drawn)	CYP2C9 inhib 63.8, CYP2C19 inhib 98.8 (no result: tolC growth inh)
CN(C)c1ccc(C2NCCS2)cc1 (stereo not drawn)	none
COc1ccc(/C=N/NC2=NCCCCC2)cc1	none (no result: tolC growth inh)
COc1ccccc1OC(=O)c1ccc(S(=O)(=O)N(C)C)cc1	CYP2C9 inhib 52 (no result: tolC growth inh)
C=CCNC(=O)c1onc(CSc2cc(C)ccc2C)c1C(=O)O	CYP2C9 inhib 76.8 (no result: tolC growth inh)
Cc1[nH]n(-c2ccc([N+](=O)[O-])cc2)c(=O)c1C=NCCN1CCN(C(=O)c2cccc(F)c2)CC1	none (no result: tolC growth inh)
Cc1cc(N2CCOCC2)nc(SCC(=O)c2ccc(Cl)cc2)n1	CYP2C19 inhib 80
Clc1ccc(-n2ncc3c(NCc4cccs4)ncnc32)cc1	none (no result: CYP2C9 inhib, CYP2C19 activ, CYP2C9 act, CYP2C19 inhib)
Cc1cccc2nc(Cn3c(=O)n(CCC(=O)NCc4ccco4)c(=O)c4ccccc43)cc(=O)n12	none (no result: CYP2C9 inhib, CYP2C19 activ, CYP2C9 act, Ecoli WT expand, CYP2C19 inhib)
CCc1ccccc1OCC(=O)NC1CCCC1	CYP2C19 inhib 92.9
CC1CCCN(S(=O)(=O)c2ccc(S(=O)(=O)N3CCCN(Cc4ccccc4)C3)cc2)C1 (stereo not drawn)	CYP2C9 inhib 85, CYP2C19 inhib 95 (no result: Ecoli WT expand)
CCCNC(=O)CCn1c(-c2ccc(C)cc2)cc(C(=O)OCC)c1C	CYP2C9 inhib 61.8, CYP2C19 inhib 66.2 (no result: tolC growth inh)
COc1ccc(CCn2c(C)c(C(C)=O)c3cc(OC(=O)c4ccco4)ccc32)cc1OC	CYP2C9 inhib 87, CYP2C19 inhib 83 (no result: tolC growth inh)
CCOC(=O)COc1ccc(S(=O)(=O)NCc2ccncc2)cc1	CYP2C9 inhib 67, CYP2C19 inhib 98
CC1(C)CC(=O)c2cc(C(=O)N3CCN(CCO)CC3)c(=O)n(-c3ccc(Cl)cc3)c2C1	none
CSc1ccc(S(=O)(=O)Nc2ccc(N3CCOCC3)c(Cl)c2)cc1	CYP2C9 inhib 98, tolC growth inh 100, CYP2C19 inhib 100
CC(=O)c1ccc(NC(=O)N[C@@H](CC(C)C)C(=O)O)cc1	none
O=C(OCC(=O)c1c[nH]c2ccccc12)c1ccco1	none
Cc1csc(NC(=O)CSc2nnc(C)n2Cc2ccco2)n1	none
C(#Cc1ccccc1)Cn1nnc2ccccc21	none
COc1ccc(-c2nnc(CSc3nc4ccccc4c(=O)n3CC3CCCO3)o2)cc1OC (stereo not drawn)	none (no result: CYP2C9 inhib, CYP2C19 activ, CYP2C9 act, Ecoli WT expand, CYP2C19 inhib)
O=C(c1ccco1)N(Cc1cc2ccccc2[nH]c1=O)C1CCCCC1	CYP2C9 inhib 54
Cc1c(C#N)c2ncn(Cc3ccccc3)c(=O)c2n1-c1ccccc1	CYP2C9 inhib 63.0
COc1ccc2c(COC(=O)c3n[nH]c4ccccc34)cc(=O)oc2c1	CYP2C9 inhib 56 (no result: tolC growth inh)
Cc1cc(C)cc(NC(=O)CCN2CC(C)OC(C)C2)c1 (stereo not drawn)	none
CCC1=NC(c2ccccc2Cl)N(O)C1(C)C (stereo not drawn)	none
COc1cc(/C=N/NC(=O)c2cccc([N+](=O)[O-])c2)ccc1OCc1ccc(C)cc1	none (no result: tolC growth inh)
Cc1cc(CN2CCOCC2)c(O)c(C2(C)CCCCC2)c1	none
COC(=O)c1ccc(CSc2nnc(Nc3cccc(OC)c3)s2)o1	none (no result: tolC growth inh)
CC1CCN(S(=O)(=O)c2cccc(-c3csc(-c4cccnc4)n3)c2)CC1	CYP2C9 inhib 79, CYP2C19 inhib 85 (no result: tolC growth inh)
CC(=O)Nc1ccc(OCC(O)Cn2nc(C)nc2C)cc1 (stereo not drawn)	none
Oc1ccc(/C=N/Nc2nccnc2Cl)c(O)c1	CYP2C9 inhib 52 (no result: tolC growth inh)
CCc1cc(=O)oc2cc3oc(C)c(C)c3cc12	none
O=C(NCC1CCCO1)c1ccccc1-c1nc(-c2ccccc2)no1 (stereo not drawn)	CYP2C9 inhib 58
Cc1ccc(SCC(=O)Nc2ccccc2C(=O)O)cc1	CYP2C9 inhib 85 (no result: tolC growth inh)
O=C(NCC(=O)N(c1ccc2c(c1)OCCO2)C(C(=O)NC1CCCC1)c1ccco1)c1ccco1 (stereo not drawn)	none (no result: CYP2C9 inhib, CYP2C19 activ, CYP2C9 act, CYP2C19 inhib)
Nn1cnnc1SC1CCCCC1NS(=O)(=O)c1ccccc1 (stereo not drawn)	CYP2C19 inhib 81.1
O=C(O)c1ccc(CSCc2ccco2)cc1	none (no result: tolC growth inh)
O=C(NCc1ccccc1)c1ccc(/C=N/O)nc1	CYP2C19 inhib 63
C1CCC(n2nnnc2CN2CCN(C3CCCC3)CC2)CC1	none
CC1CCN(C(=S)c2ccc3c(c2)OCO3)CC1	CYP2C19 inhib 99.1 (no result: tolC growth inh)
CN1CCN(C(=O)C2CC(c3c(F)cccc3Cl)=NO2)CC1 (stereo not drawn)	CYP2C9 act 2.8
Cc1cc(C)n(-c2nnc(C)n2/N=C/c2ccco2)n1	none
CC1(C)Cc2c(c(N3CCOCC3)nc3sc4c(=O)[nH]cnc4c23)CS1	none
CCOC(=O)C1CCCN(Cc2nc(N)nc(Nc3ccc(OC)cc3)n2)C1 (stereo not drawn)	none
CCOc1cc(NC(=O)c2ccccc2[N+](=O)[O-])c(OCC)cc1NC(=O)CC(C)C	none (no result: tolC growth inh)
O=C(Cc1ncc(C(F)(F)F)cc1Cl)N1CCN(c2ccccn2)CC1	none (no result: tolC growth inh)
COc1ccc(-n2c(SCC(N)=O)nnc2-c2ccccc2F)cc1	none (no result: CYP2C9 inhib, CYP2C19 activ, CYP2C9 act, CYP2C19 inhib)
Cc1ccc(S(=O)(=O)Nc2nc3ccccc3nc2NCc2ccco2)cc1	CYP2C9 inhib 99
O=C(CC(=O)c1ccccc1)Nc1ccc2c(c1)OCCO2	none
Cn1nnnc1CCOCCc1nnnn1C	none
CCc1ccccc1NC(=O)c1ccc(CN2CCC(Cc3ccccc3)CC2)cc1	CYP2C19 inhib 56 (no result: tolC growth inh)
COc1ccc(-c2cc(C(=O)Nc3c(C)nn(Cc4ccccc4Cl)c3C)no2)cc1OC	CYP2C9 inhib 63
CCCCNC(=O)COC(=O)c1ccc(NS(=O)(=O)c2ccc3c(c2)OCCO3)cc1	CYP2C9 inhib 91 (no result: tolC growth inh)
CCCN1C(=O)SC(CC(=O)Nc2ccccc2)C1=O (stereo not drawn)	CYP2C9 inhib 50.3, CYP2C19 inhib 88.8

Screens deposited in PubChem by several laboratories.
